The subject of experiment [1] is Radical scavenging activity. In words: Antioxidant activity assessed as DPPH radical scavenging activity after 30 mins by microplate reader assay. The experiment is classed as functional. An outline of the steps:
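Mixed 1 min, then kept at room temperature ([…]) for 30 min. Absorbance read at 515 nm. Scavenging % corrected for a no-DPPH blank. IC50 taken from a calibration curve. Triplicate experiments, mean reported.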

Experiment [2] can be described thus: Antioxidant activity assessed as superoxide radical scavenging activity after 20 mins by NBT reduction assay. The experiment is classed as functional. A digest of the protocol:
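Superoxide made by xanthine/xanthine oxidase and detected by NBT reduction. Xanthine oxidase (0.8 U/ml stock) added, then 37 °C for 20 min. Stopped with 1 M HCl and read at 560 nm. Blank lacks enzyme. IC50 from a calibration curve. Triplicate experiments, mean.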

Experiment [3] deals with T1, Prostaglandin G/H synthase 1 (Ovis aries, UniProt P05979).
T1 sequence (P05979 whole entry): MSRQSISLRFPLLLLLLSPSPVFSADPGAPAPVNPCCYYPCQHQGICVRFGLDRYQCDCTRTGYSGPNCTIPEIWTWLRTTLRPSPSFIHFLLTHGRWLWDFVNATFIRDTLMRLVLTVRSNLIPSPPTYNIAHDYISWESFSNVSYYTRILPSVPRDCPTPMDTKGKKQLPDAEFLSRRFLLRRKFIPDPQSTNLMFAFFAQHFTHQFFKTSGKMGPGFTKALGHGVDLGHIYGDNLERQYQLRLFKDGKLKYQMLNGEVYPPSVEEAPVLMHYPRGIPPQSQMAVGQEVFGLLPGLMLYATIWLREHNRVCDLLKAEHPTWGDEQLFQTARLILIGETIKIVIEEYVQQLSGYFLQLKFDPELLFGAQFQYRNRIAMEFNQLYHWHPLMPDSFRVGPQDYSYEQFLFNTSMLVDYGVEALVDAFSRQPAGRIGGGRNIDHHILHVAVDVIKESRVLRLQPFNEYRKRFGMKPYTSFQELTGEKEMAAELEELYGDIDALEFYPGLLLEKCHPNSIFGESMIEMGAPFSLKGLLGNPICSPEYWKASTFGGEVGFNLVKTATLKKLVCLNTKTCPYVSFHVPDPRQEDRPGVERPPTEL
In words: Inhibition of ovine COX1 by colorimetric assay. An outline of the steps:
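Ovine COX-1, colorimetric inhibitor screening kit. Enzyme preincubated 5 min at 25 °C with compound. Arachidonic acid (final 1.1 mM) and TMPD then added, 5 min at 25 °C. Inhibition % = [1−(A1−A2)/A0]×100, blank without TMPD. IC50 from calibration curve over several concentrations. Triplicate experiments, mean reported.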

The structures appear in SMILES notation. Values after ≈ are worked out from the molar mass of the structure shown.

What is called IC50 is the concentration that gives 50% inhibition. Consider `O=C(/C=C/C=C/c1ccc(O)cc1)/C=C/c1ccc(O)cc1`, for which the figures for the IC50 in experiment [1], in experiment [2] and in experiment [3] were greater than 100 µg/mL, greater than 100 µg/mL and 19.8 µM, respectively.
For `COc1ccc(CCc2ccccc2O)cc1OC`, the IC50 is greater than 100 µg/mL in experiment [1], greater than 100 µg/mL in experiment [2] and greater than 387 µM in experiment [3].
As for `Oc1cc(O)cc(CCc2ccccc2O)c1`, the IC50 in experiment [1] is greater than 100 µg/mL; in experiment [2], greater than 100 µg/mL; in experiment [3], greater than 434 µM.
For the compound `COc1c(O)cc(CCc2ccccc2)cc1O`, the IC50 in experiment [1] is 37.5 µg/mL (≈ 154 µM); in experiment [2], greater than 100 µg/mL; in experiment [3], greater than 409 µM.
Take `COc1c(O)cccc1CCc1cc(O)cc(O)c1`: the IC50 in experiment [1] was 46.7 µg/mL (≈ 179 µM); in experiment [2], greater than 100 µg/mL; in experiment [3], greater than 384 µM.
As to `Oc1cc(O)c2c(c1)CCc1ccccc1O2`, the IC50 in experiment [1] was greater than 100 µg/mL; in experiment [2], greater than 100 µg/mL; in experiment [3], greater than 438 µM.
As to `COc1cc(O)cc2c1Oc1ccccc1CC2`, the values for the IC50 in experiment [1], in experiment [2] and in experiment [3] were 40.6 µg/mL (≈ 168 µM), greater than 100 µg/mL and greater than 413 µM, respectively.
With `COc1cc(CCc2ccccc2O)cc(OC)c1O`, the values for the IC50 in experiment [1], in experiment [2] and in experiment [3] were 28.8 µg/mL (≈ 105 µM), 56.3 µg/mL (≈ 205 µM) and greater than 365 µM, respectively.
In the case of `COc1cc(/C=C/C=C/C(=O)CCc2ccc(O)cc2)ccc1O`, the IC50 in experiment [1] is 40 µg/mL (≈ 123 µM); in experiment [2], 38.8 µg/mL (≈ 120 µM); in experiment [3], greater than 308 µM.
In the same order, the values of `O=C(/C=C/C=C/c1ccc(O)cc1)CCc1ccc(O)cc1` are greater than 100 µg/mL, 44.1 µg/mL (≈ 150 µM) and greater than 340 µM.
In the same order, the values of `COc1cc2c(ccc3cc(O)cc(OC)c32)cc1O` are 31.4 µg/mL (≈ 116 µM), 39.6 µg/mL (≈ 147 µM) and 11.1 µM.
In the same order, the values of `COc1cc(CC[C@@H](O)C[C@H](O)CCc2ccc(O)c(OC)c2)ccc1O` are 12.3 µg/mL (≈ 32.7 µM), 48.7 µg/mL (≈ 129 µM) and greater than 266 µM.
In the case of `Oc1ccc(CC[C@@H](O)C[C@H](O)CCc2ccc(O)cc2)cc1` [(+)-HANNOKINOL], the IC50 in experiment [1] is greater than 100 µg/mL; in experiment [2], greater than 100 µg/mL; in experiment [3], greater than 316 µM.
Turning to `O=c1cc(-c2ccc(O)cc2)oc2cc(O)cc(O)c12` [APIGENIN], the IC50 in experiment [1] was greater than 100 µg/mL; in experiment [2], greater than 100 µg/mL; in experiment [3], greater than 370 µM.
On to `O=C1O[C@H]([C@@H](O)CO)C(O)=C1O` [ASCORBIC ACID], for which the IC50 turned out to be 19.2 µg/mL (≈ 109 µM) in experiment [1] and 16.7 µg/mL (≈ 94.8 µM) in experiment [2].
With `COc1cc(O)cc(CCc2cccc(O)c2)c1` [BATATASIN III], the half-inhibitory concentration (IC50) is greater than 100 µg/mL in experiment [1], greater than 100 µg/mL in experiment [2] and greater than 409 µM in experiment [3].
On to `COc1cc(O)cc(CCc2ccccc2O)c1` [BATATASIN IV], for which the results for the IC50 in experiment [1], in experiment [2] and in experiment [3] were greater than 100 µg/mL, greater than 100 µg/mL and greater than 409 µM, respectively.
Regarding `Oc1cc(O)c2c(c1)OC(c1ccc(O)c(O)c1)C(O)C2` (stereo not given) [CATECHIN], the results for the IC50 in experiment [1] and in experiment [2] were 13.5 µg/mL (≈ 46.5 µM) and 13.7 µg/mL (≈ 47.2 µM), respectively.
Take `COc1cc(O)cc2c1-c1c(O)cccc1CC2` [HIRCINOL]: the IC50 in experiment [1] was 63.8 µg/mL (≈ 263 µM); in experiment [2] it was 62.4 µg/mL (≈ 258 µM); in experiment [3], greater than 413 µM.
In the same order, the values of `COc1cc(O)c2c(c1)CCc1cc(O)ccc1-2` [LUSIANTHRIDIN] are 43 µg/mL (≈ 177 µM), 51.5 µg/mL (≈ 213 µM) and greater than 413 µM.
Regarding `COc1cc(CCc2cc(O)cc(O)c2)ccc1O` [TRISTIN], the IC50 in experiment [1] came to 35.2 µg/mL (≈ 135 µM); in experiment [2], 51.6 µg/mL (≈ 198 µM).

Source of the values: ChEMBL document CHEMBL1153410, “Phenolic compounds with radical scavenging and cyclooxygenase-2 (COX-2) inhibitory activities from Dioscorea opposita” (Bioorg Med Chem, 2009).
